In article PMC7445463 (Diabetologia, 2020):
Ends that are not written are not given here.

Experiments:
[1] = Nasal vs injectable glucagon, insulin-induced hypoglycaemia; type: in vivo, human
[2] = test system: isolated diabetic mouse hearts; assay: Langendorff-perfused db/db hearts, stable isotope analysis; settings: 10 μM Cariporide
[3] = CDHFD-induced NASH and fibrosis mice; type: in vivo, mouse
[4] = EXSCEL post-hoc analysis, eGFR slope and UACR; type: in vivo, human
[5] = 48-week tofogliflozin vs glimepiride trial in T2D with NAFLD; type: in vivo, human; settings: after 48 weeks; for AST: baseline 55.4 ± 41.8 / 49.7 ± 46.8; for ALT: baseline 72.2 ± 60.5 / 76.4 ± 77.8; for body weight: baseline 78.7 ± 17.7 / 81.3 ± 19.2; for HbA1c: baseline tofogliflozin 8.0 ± 0.5, glimepiride 8.4 ± 0.9
[6] = test system: mouse hypothalamic (mHypoA) and human (SH-SY5Y) neuronal cells; assay: Resistin overexposure of neuronal cells; type: cell-based; settings: for resistin-dependent neuronal inflammation and IR: pharmacological inhibition
SD rat islets = assay: Perifusion of rat islets, GSIS; type: cell-based; settings: for potentiation of GSIS at low concentrations: 10-100 pM
[7] = 6-day s.c. GIP infusion crossover study, T1D; type: in vivo, human
[8] = test system: obese T2DM and lean subjects; assay: GIP infusion, tissue blood flow; type: in vivo, human
[9] = test system: patients with type 2 diabetes; assay: Network meta-analysis of antidiabetic medications on blood pressure; set-up: species or system human; settings: network meta-analysis
[10] = DIO-NASH biopsy-confirmed mouse model; type: in vivo
Summary of the method: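 Male C57BL/6JRj mice fed AMLN diet (40% fat with trans-fat, 20% fructose, 2% cholesterol) for 33 weeks, then liver-biopsied. Only mice with steatosis score ≥2 and fibrosis stage ≥F1 were stratified into groups (n=12-13). Groups received vehicle or test compound at 10 or 30 mg/kg for a further 12 weeks.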

[11] = test system: obese men without diabetes; assay: FLT-PET/MRI and pancreatic enzymes during liraglutide; type: in vivo, human
[12] = Insulin icodec vs IGlar U100 26-week phase 2 trial; type: in vivo, human
Summary of the method: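 Randomized, double-blind, double-dummy, treat-to-target phase 2 trial lasting 26 weeks. Participants were insulin-naïve adults with T2D and HbA1c 7.0-9.5% on metformin ± DPP4i, randomized 1:1 (n=247). Starting doses were 70 U once weekly or 10 U once daily, titrated weekly to a pre-breakfast SMBG target of 3.9-6.0 mmol/L. The primary endpoint was HbA1c change from baseline to week 26; FPG and mean weekly dose over the last two weeks were secondary.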

[13] = 12 week L-carnitine treatment in type 2 diabetes patients; type: in vivo, human; settings: after 12 weeks
Summary of the method: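 32 patients with type 2 diabetes treated with L-carnitine for 12 weeks, with plasma free carnitine checked for compliance. Two-step hyperinsulinemic-euglycemic clamp (10 then 40 mU/m2/min) with D-[6,6-2H2]-glucose tracer gave hepatic (EGP suppression) and peripheral sensitivity. Vastus lateralis acetylcarnitine by T1-edited long-TE (350 ms) 1H-MRS at rest and after 30 min cycling at 70% Wmax. IHL by 1H-MRS. All measured before and after.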

[14] = resistin overexposure, neuronal cells

## glucagon [injectable glucagon]
[1]; in vivo
  geometric least square mean maximal blood glucose (BGMAX): 11.4 mmol/L
  headache: 5.8%
  mean time to treatment success: 10.4 min
  nausea: 28.8%
  vomiting: 11.5%
[1]; within 15 minutes, T1D or T2D
  patients achieving treatment success: 97.0%

## CC(C)c1ccc(C(=O)NC(=N)N)cc1S(C)(=O)=O [Cariporide]
[2]
  Empa effects on lactate labeling and G6P: mitigated

## O=C(O)c1ccnc(N2CC(O)(c3ccc(OCc4c(-c5c(Cl)cccc5Cl)noc4C4CC4)cc3Cl)C2)c1 [CIL, Cilofexor]
[3]; CDHFD 14 weeks, treatment last 6 weeks
  hepatic TG vs vehicle: 2.6%
[3]; mouse, in vivo
  collagen-1α1 gene expression vs vehicle: -37.5%
  hepatic F4/80 gene expression vs vehicle: -1.6%
  hepatic IL-1β gene expression vs vehicle: -37.5%
  hepatic TBARS vs vehicle: 11.0%
  hepatic hydroxyproline vs vehicle: -13.7%

## once-weekly exenatide [EQW]
[4]; baseline UACR>30 mg/g
  reduction of UACR vs placebo: 28.2%
[4]; baseline UACR>100 mg
  reduction of UACR vs placebo: 22.5%
[4]; baseline UACR>100mg/g, 95% CI 0.24-1.34
  eGFR slope vs placebo: +0.79 mL/min/1.73m2/year
[4]; baseline UACR>200 mg
  reduction of UACR vs placebo: 34.5%
[4]; baseline UACR>200mg/g, 95% CI 0.57-2.06
  eGFR slope vs placebo: +1.32 mL/min/1.73m2/year

## CCC1=C(C)CN(C(=O)NCCc2ccc(S(=O)(=O)NC(=O)N[C@H]3CC[C@H](C)CC3)cc2)C1=O [glimepiride]
[5]
  AST: 52.3 ± 37.6 IU/L
  ALT: 78.9 ± 68.7 IU/L
  body weight: 81.9 ± 21.1 kg
  HbA1c: 7.5 ± 0.6%

## CCCCCCC(=O)CCCCCC/C=C/C[C@@H](O)[C@H](O)[C@@](N)(CO)C(=O)O [myriocin]
[6]
  resistin-dependent neuronal inflammation and IR: prevents

## CC[C@H](C)[C@H](NC(=O)[C@H](CO)NC(=O)[C@H](Cc1ccc(O)cc1)NC(=O)[C@H](CC(=O)O)NC(=O)[C@H](CO)NC(=O)[C@@H](NC(=O)[C@H](Cc1ccccc1)NC(=O)[C@@H](NC(=O)CNC(=O)[C@H](CCC(=O)O)NC(=O)[C@H](C)NC(=O)[C@@H](N)Cc1ccc(O)cc1)[C@@H](C)O)[C@@H](C)CC)C(=O)N[C@@H](C)C(=O)N[C@@H](CCSC)C(=O)N[C@@H](CC(=O)O)C(=O)N[C@@H](CCCCN)C(=O)N[C@H](C(=O)N[C@@H](Cc1c[nH]cn1)C(=O)N[C@@H](CCC(N)=O)C(=O)N[C@@H](CCC(N)=O)C(=O)N[C@@H](CC(=O)O)C(=O)N[C@@H](Cc1ccccc1)C(=O)N[C@H](C(=O)N[C@@H](CC(N)=O)C(=O)N[C@@H](Cc1c[nH]c2ccccc12)C(=O)N[C@@H](CC(C)C)C(=O)N[C@@H](CC(C)C)C(=O)N[C@@H](C)C(=O)N[C@@H](CCC(N)=O)C(=O)N[C@@H](CCCCN)C(=O)NCC(=O)N[C@@H](CCCCN)C(=O)N[C@@H](CCCCN)C(=O)N[C@@H](CC(N)=O)C(=O)N[C@@H](CC(=O)O)C(=O)N[C@@H](Cc1c[nH]c2ccccc12)C(=O)N[C@@H](CCCCN)C(=O)N[C@@H](Cc1c[nH]cn1)C(=O)N[C@@H](CC(N)=O)C(=O)N[C@H](C(=O)N[C@H](C(=O)N[C@@H](CCC(N)=O)C(=O)O)[C@@H](C)O)[C@@H](C)CC)C(C)C)[C@@H](C)CC [GIP]
SD rat islets
  potentiation of GSIS at low concentrations: potentiated GSIS
[7]; 6 pmol/kg/min s.c., 6 days, mean ± SEM
  increase of daytime time in range (3.9-[…]) vs placebo: 160 ± 74 min/day
[7]; in vivo
  decrease of 24-hour diastolic blood pressure: 3.1 ± 1.3 mmHg
  decrease of 24-hour systolic blood pressure: 5.8 ± 2.6 mmHg
[8]; GIP infusion, operated subjects
  SAT blood flow increase from baseline: 143%
[8]; GIP-infusion, control
  VAT blood flow increase from baseline: 234%
[8]; GIP-infusion, controls
  SAT blood flow increase from baseline: 385%
[8]; GIP-infusion, obese
  SAT blood flow increase from baseline: 119%
  VAT blood flow increase from baseline: 105%

## CCOc1ccc(Cc2cc([C@@H]3O[C@H](CO)[C@@H](O)[C@H](O)[C@H]3O)ccc2Cl)cc1 [dapagliflozin]
CON-D and T2DM-D, non-significant
  increase in hepatic lipid content (HCL): 20%
T2DM-D, T2DM-P -6±0.02
  decrease in hepatic glycogen: -10±0.02%
Both groups
  glycogenolysis: no impact
Single dose 10mg
  EGP higher following administration: 25%
[9]
  diastolic blood pressure, mean difference versus placebo: -1.48 mmHg

## O=S(=O)(Nc1cc(Cl)c(Oc2cnc3ccccc3c2)c(Cl)c1)c1ccc(Cl)cc1Cl [CHS-131]
[10]; high dose
  lower plasma aspartate transaminase: 29%
  lower total cholesterol: 20%
[10]; high dose 30 mg/kg
  increase of plasma adiponectin: 137%
[10]; high dose 30 mg/kg, 12 weeks
  lower plasma alanine transaminase: 37%
[10]; low dose 10 mg/kg
  increase of plasma adiponectin: 114%
[10]; trend
  Galectin-3: -18%
  hydroxyproline: -28%

## CCc1ccc(Cc2ccc3c(c2)[C@]2(OC3)O[C@H](CO)[C@@H](O)[C@H](O)[C@H]2O)cc1 [tofogliflozin]
[5]; baseline 1.6 ± 1.1
  stage score: 1.1 ± 1.3
[5]; baseline 1.7 ± 0.9
  grade score: 0.9 ± 0.8
[5]
  AST: 27.2 ± 22.4 IU/L
  ALT: 33.1 ± 31.5 IU/L
  body weight: 73.3 ± 18.3 kg
  HbA1c: 6.9 ± 1.2%
[5]; tofogliflozin baseline 2.0 ± 0.7
  steatosis score: 1.2 ± 0.4

## CCCCCCCCCCCCCCCC(=O)N[C@@H](CCC(=O)NCCCC[C@H](NC(=O)[C@H](C)NC(=O)[C@H](C)NC(=O)[C@H](CCC(N)=O)NC(=O)CNC(=O)[C@H](CCC(=O)O)NC(=O)[C@H](CC(C)C)NC(=O)[C@H](Cc1ccc(O)cc1)NC(=O)[C@H](CO)NC(=O)[C@H](CO)NC(=O)[C@@H](NC(=O)[C@H](CC(=O)O)NC(=O)[C@H](CO)NC(=O)[C@@H](NC(=O)[C@H](Cc1ccccc1)NC(=O)[C@@H](NC(=O)CNC(=O)[C@H](CCC(=O)O)NC(=O)[C@H](C)NC(=O)[C@@H](N)Cc1cnc[nH]1)[C@@H](C)O)[C@@H](C)O)C(C)C)C(=O)N[C@@H](CCC(=O)O)C(=O)N[C@@H](Cc1ccccc1)C(=O)N[C@H](C(=O)N[C@@H](C)C(=O)N[C@@H](Cc1c[nH]c2ccccc12)C(=O)N[C@@H](CC(C)C)C(=O)N[C@H](C(=O)N[C@@H](CCCNC(=N)N)C(=O)NCC(=O)N[C@@H](CCCNC(=N)N)C(=O)NCC(=O)O)C(C)C)[C@@H](C)CC)C(=O)O [Liraglutide]
[11]; after four weeks
  change in mean FLT-uptake in pancreatic tissue: +0.08
[11]; baseline to six weeks, MRI
  change in pancreatic volume: +0.2 cm^3
[11]; titration period
  change in maximum FLT-uptake: +0.3

## GIP(3-30)
SD rat islets; receptor antagonists
  insulin secretion in response to glucose alone: not reduced

## insulin glargine U100 [IGlar U100]
[12]; baseline 8.1 icodec, 8.0 IGlar U100
  estimated mean HbA1c at week 26: 6.9%
[12]; in vivo
  estimated mean FPG at week 26: 7.05 mmol/L
  estimated mean weekly insulin dose, last two weeks: 284 U/week
[12]; on-treatment period
  level 2 and 3 hypoglycaemia: 46 events per 100 patient years of exposure
[12]; week 26
  estimated mean change in HbA1c from baseline: -1.15 %-points

## glucagon-like peptide-1 (HAEGTFTSDVSSYLEGQAAKEFIAWLVKGR; ends and bridges not checked; UniProt P01275 98-127, looked up) [GLP-1]
SD rat islets
  potentiation of GSIS at low concentrations: no such effect

## CCOC(=O)C1=CCCC[C@H]1S(=O)(=O)Nc1ccc(F)cc1Cl [TAK-242]
[6]
  resistin-dependent neuronal inflammation and IR: prevents

## C[N+](C)(C)C[C@H](O)CC(=O)[O-] [carnitine, L-carnitine]
[13]; before 1.18±0.13
  resting skeletal muscle acetylcarnitine: 1.54±0.17 mmol/kgww
[13]; before 3.70±0.22
  post-exercise skeletal muscle acetylcarnitine: 4.53±0.30 mmol/kgww
[13]; before 8.1±0.3
  plasma glucose: 7.7 ± 0.3 mmol/L
[13]; before 10.53±1.85
  ΔRd (peripheral insulin sensitivity): 13.83 ± 2.02 µmol/kg/min
[13]; before 14.7±2.6
  intrahepatic lipid content (IHL): 12.8±2.2%
[13]; before 31.9 ±2.9
  EGP suppression (hepatic insulin sensitivity): 39.9±3.2%

## Cc1ccc([C@@H]2O[C@H](CO)[C@@H](O)[C@H](O)[C@H]2O)cc1Cc1ccc(-c2ccc(F)cc2)s1 [canagliflozin]
[9]
  diastolic blood pressure, mean difference versus placebo: -1.42 mmHg

B1: resistin: "circulating factors originated from adipose tissue and immune cells"; "a key mediator linking obesity to IR" (protein, UniProt Q9HD89 19-108, looked up)
Resistin: KTLCSMEEAINERIQEVAGSLIFRAISSIGLECQSVTSRGDLATCPRGFAVTGCTCGSACGSWDVRAETTCHCQCAGMDWTGARCCRVQP
[6]; [14]
  increased expression of IL6: 89.93%
  inhibition of insulin-dependent phosphorylation of Akt: 40.6%
